Experiments:
VCaP = assay: Antiproliferative activity against human VCaP expressing AR assessed as reduction in cell viability incubated for 6 days by CCK-8 assay; format: functional, cell-based; conditions: 144 h
Procedure, shortened: (§1)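 Cell proliferation assay run on LNCaP/AR, VCaP, 22Rv1, PC-3 and L-02 cells, with PC-3 and L-02 serving as AR-independent toxicity controls. IC50 fitted in GraphPad Prism 5 as the mean of at least two experiments, each in duplicate. Deviations under 35%.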

LNCaP = assay: Antiproliferative activity against human LNCAP expressing AR assessed as reduction in cell viability incubated for 6 days by CCK-8 assay; format: functional, cell-based; conditions: 144 h; procedure, shortened: as §1
CWR22R = assay: Antiproliferative activity against human 22Rv1 expressing AR assessed as reduction in cell viability incubated for 6 days by CCK-8 assay; format: functional, cell-based; conditions: 22Rv1, 144 h; procedure, shortened: as §1
PC-3 = assay: Cytotoxicity against human PC3 assessed as reduction in cell viability incubated for 6 days by CCK-8 assay; format: cell-based; conditions: PC-3, 144 h; procedure, shortened: as §1
L02 = assay: Cytotoxicity against human L02 assessed as reduction in cell viability incubated for 6 days by CCK-8 assay; format: cell-based; conditions: L02, 144 h; procedure, shortened: as §1

C[C@@H](Cn1ccc(-c2ccc(C#N)c(Cl)c2)n1)Nc1nccc(Cl)n1
IC50 (VCaP): > 30 µM
IC50 (LNCaP): 1.4 µM
IC50 (CWR22R): > 30 µM
IC50 (PC-3): > 30 µM

C[C@@H](Cn1ccc(-c2ccc(C#N)c(Cl)c2)n1)NS(=O)(=O)c1cccnc1
IC50 (VCaP): 2.45 µM
IC50 (LNCaP): 6.14 µM
IC50 (PC-3): > 30 µM

CC(O)c1ccc(C(=O)N[C@@H](C)Cn2ccc(-c3ccc(C#N)c(Cl)c3)n2)cc1 (stereo not given in full)
IC50 (VCaP): 0.91 µM
IC50 (LNCaP): 3.69 µM
IC50 (CWR22R): 9.05 µM
IC50 (L02): > 30 µM
IC50 (PC-3): > 30 µM

CC(Cn1ccc(-c2ccc(C#N)c(Cl)c2)n1)C(=O)Nc1cc[nH]n1 (racemic)
IC50 (VCaP): > 30 µM
IC50 (LNCaP): > 30 µM
IC50 (PC-3): > 30 µM

COC(=O)/C=C/C(=O)N[C@@H](C)Cn1ccc(-c2ccc(C#N)c(Cl)c2)n1
IC50 (VCaP): 5.23 µM
IC50 (LNCaP): 2.46 µM
IC50 (PC-3): > 30 µM

C[C@@H](Cn1ccc(-c2ccc(C#N)c(Cl)c2)n1)Nc1ccc2c(ccn2C)c1
IC50 (VCaP): 2.13 µM
IC50 (LNCaP): 0.49 µM
IC50 (CWR22R): 12 µM

C[C@@H](Cn1ccc(-c2ccc(C#N)c(Cl)c2)n1)NC(=O)c1ccccc1
IC50 (LNCaP): 1.83 µM
IC50 (PC-3): > 30 µM

CC(=O)c1cc(C(=O)N[C@@H](C)Cn2ccc(-c3cc(F)c(C#N)c(Cl)c3)n2)n[nH]1
IC50 (LNCaP): 1.1 µM
IC50 (CWR22R): > 30 µM
IC50 (L02): 27.7 µM
IC50 (PC-3): > 30 µM

C[C@@H](Cn1ccc(-c2ccc(C#N)c(Cl)c2)n1)Nc1ccc2cnccc2c1
IC50 (VCaP): 2.26 µM
IC50 (LNCaP): 0.51 µM
IC50 (CWR22R): 2.98 µM

C[C@@H](Cn1ccc(-c2ccc(C#N)c(Cl)c2)n1)Nc1ccncc1
IC50 (VCaP): 9.9 µM
IC50 (LNCaP): 2.56 µM
IC50 (CWR22R): 11.5 µM

C[C@@H](Cn1ccc(-c2ccc(C#N)c(Cl)c2)n1)Nc1ccc2ccccc2n1
IC50 (VCaP): 0.87 µM
IC50 (LNCaP): 2.3 µM
IC50 (CWR22R): 7.95 µM
IC50 (PC-3): > 30 µM

C[C@@H](Cn1ccc(-c2ccc(C#N)c(Cl)c2)n1)NC(=O)C1CC(=O)C1
IC50 (VCaP): 22.5 µM
IC50 (LNCaP): 3.04 µM
IC50 (PC-3): > 30 µM

CC(=O)c1ccc(C(=O)N[C@@H](C)Cn2ccc(-c3ccc(C#N)c(Cl)c3)n2)cc1
IC50 (VCaP): 1.4 µM
IC50 (LNCaP): 3.6 µM
IC50 (L02): 15.3 µM
IC50 (PC-3): > 30 µM

CC(=O)c1cccc(NC(=O)C(C)Cn2ccc(-c3ccc(C#N)c(Cl)c3)n2)c1 (racemic)
IC50 (VCaP): 2.98 µM
IC50 (LNCaP): 1.54 µM
IC50 (PC-3): > 30 µM

C[C@@H](Cn1ccc(-c2ccc(C#N)c(Cl)c2)n1)Nc1cccc2ccncc12
IC50 (VCaP): 4.02 µM
IC50 (LNCaP): 3.09 µM
IC50 (CWR22R): 4.72 µM
IC50 (PC-3): 5.13 µM

C[C@@H](Cn1ccc(-c2ccc(C#N)c(Cl)c2)n1)NC(=O)c1cccc(OCC(O)CO)c1 (stereo not given in full)
IC50 (VCaP): 0.59 µM
IC50 (LNCaP): 0.74 µM
IC50 (CWR22R): > 30 µM
IC50 (L02): > 30 µM
IC50 (PC-3): > 30 µM

C[C@@H](Cn1ccc(-c2ccc(C#N)c(Cl)c2)n1)Nc1ccc2cccnc2c1
IC50 (VCaP): 3.22 µM
IC50 (LNCaP): 2.66 µM
IC50 (CWR22R): 5.82 µM
IC50 (PC-3): 11.2 µM

C[C@@H](Cn1ccc(-c2ccc(C#N)c(Cl)c2)n1)Nc1ccccc1
IC50 (VCaP): > 30 µM
IC50 (LNCaP): 0.71 µM
IC50 (CWR22R): > 30 µM
IC50 (L02): 29.4 µM
IC50 (PC-3): 3.21 µM

C[C@@H](Cn1ccc(-c2ccc(C#N)c(Cl)c2)n1)Nc1cccc2ccccc12
IC50 (VCaP): 28.1 µM
IC50 (LNCaP): 0.87 µM
IC50 (CWR22R): > 30 µM

COc1ccc(C(=O)N[C@@H](C)Cn2ccc(-c3ccc(C#N)c(Cl)c3)n2)cc1
IC50 (VCaP): 1.54 µM
IC50 (LNCaP): 3.41 µM
IC50 (PC-3): > 30 µM

CC(=O)c1cc(C(=O)N[C@@H](C)Cn2ccc(-c3ccc(C#N)c(Cl)c3)n2)n[nH]1
IC50 (LNCaP): 1.13 µM
IC50 (CWR22R): > 30 µM
IC50 (PC-3): > 30 µM

CC(O)c1cc(C(=O)N[C@H](C)Cn2ccc(-c3ccc(C#N)c(Cl)c3)n2)n[nH]1 (stereo not given in full)
IC50 (LNCaP): 1.65 µM
IC50 (CWR22R): > 30 µM
IC50 (PC-3): > 30 µM

Cc1ccnc(N[C@@H](C)Cn2ccc(-c3ccc(C#N)c(Cl)c3)n2)n1
IC50 (VCaP): 0.85 µM
IC50 (LNCaP): 1.33 µM
IC50 (CWR22R): 4.76 µM
IC50 (L02): > 30 µM
IC50 (PC-3): > 30 µM

C[C@@H](Cn1ccc(-c2ccc(C#N)c(Cl)c2)n1)Nc1nc(Cl)nc2nc[nH]c12
IC50 (VCaP): 2.7 µM
IC50 (LNCaP): 2.66 µM
IC50 (CWR22R): 4.38 µM
IC50 (L02): 14.5 µM
IC50 (PC-3): > 30 µM

C[C@@H](Cn1ccc(-c2ccc(C#N)c(Cl)c2)n1)Nc1cncc2ccccc12
IC50 (VCaP): 12.4 µM
IC50 (LNCaP): 2.28 µM

C[C@H](Cn1ccc(-c2ccc(C#N)c(Cl)c2)n1)Nc1ncnc2nc[nH]c12
IC50 (VCaP): 2 µM
IC50 (LNCaP): 0.85 µM
IC50 (CWR22R): 10.6 µM
IC50 (PC-3): 1.56 µM

C[C@@H](Cn1ccc(-c2ccc(C#N)c(Cl)c2)n1)NC(=O)c1cc[nH]n1
IC50 (LNCaP): 1 µM
IC50 (CWR22R): > 30 µM
IC50 (L02): > 30 µM
IC50 (PC-3): 18.7 µM

C[C@@H](Cn1ccc(-c2ccc(C#N)c(Cl)c2)n1)Nc1cncnc1
IC50 (VCaP): > 30 µM
IC50 (LNCaP): 2.07 µM
IC50 (CWR22R): > 30 µM
IC50 (L02): > 30 µM
IC50 (PC-3): > 30 µM

C[C@H](Cn1ccc(-c2ccc(C#N)c(Cl)c2)n1)Nc1ncnc2ccccc12
IC50 (VCaP): > 30 µM
IC50 (LNCaP): 0.97 µM
IC50 (CWR22R): 9.71 µM

C[C@@H](Cn1ccc(-c2ccc(C#N)c(Cl)c2)n1)Nc1ccc2ncccc2c1
IC50 (VCaP): > 30 µM
IC50 (LNCaP): 13 µM

C[C@@H](Cn1ccc(-c2ccc(C#N)c(Cl)c2)n1)Nc1ccnc2ccccc12
IC50 (VCaP): 2.41 µM
IC50 (LNCaP): 4.81 µM
IC50 (CWR22R): 4.29 µM

C[C@@H](Cn1ccc(-c2cc(F)c(C#N)c(Cl)c2)n1)NC(=O)Nc1cc(C(C)(C)C)[nH]n1
IC50 (VCaP): 5.12 µM
IC50 (LNCaP): 1.63 µM
IC50 (L02): 15 µM
IC50 (PC-3): > 30 µM

C[C@@H](Cn1ccc(-c2ccc(C#N)c(Cl)c2)n1)NC(=O)c1ccccc1F
IC50 (VCaP): 2.19 µM
IC50 (LNCaP): 1.81 µM
IC50 (PC-3): > 30 µM

C[C@@H](Cn1ccc(-c2ccc(C#N)c(Cl)c2)n1)Nc1ccccn1
IC50 (LNCaP): 1.11 µM
IC50 (CWR22R): > 30 µM

C[C@@H](Cn1ccc(-c2ccc(C#N)c(Cl)c2)n1)Nc1ncccn1
IC50 (VCaP): 0.48 µM
IC50 (LNCaP): 1.18 µM
IC50 (CWR22R): 12.5 µM
IC50 (L02): > 30 µM
IC50 (PC-3): > 30 µM

C[C@@H](Cn1ccc(-c2ccc(C#N)c(Cl)c2)n1)Nc1cc2ccccc2cn1
IC50 (VCaP): 1.58 µM
IC50 (LNCaP): 1.91 µM
IC50 (CWR22R): 12 µM

C[C@@H](Cn1ccc(-c2ccc(C#N)c(Cl)c2)n1)Nc1cccc2cccnc12
IC50 (VCaP): > 30 µM
IC50 (LNCaP): 0.79 µM
IC50 (CWR22R): > 30 µM

C[C@@H](Cn1ccc(-c2ccc(C#N)c(Cl)c2)n1)Nc1ccc2ccccc2c1
IC50 (VCaP): 4.61 µM
IC50 (LNCaP): 7.7 µM
IC50 (CWR22R): 4.61 µM
IC50 (L02): 26.8 µM

CC(=O)c1ccc(S(=O)(=O)N[C@@H](C)Cn2ccc(-c3ccc(C#N)c(Cl)c3)n2)cc1
IC50 (VCaP): 3.95 µM
IC50 (LNCaP): 5.23 µM
IC50 (PC-3): > 30 µM

C[C@@H](Cn1ccc(-c2ccc(C#N)c(Cl)c2)n1)NS(=O)(=O)c1cn(C)cn1
IC50 (VCaP): 13.6 µM
IC50 (LNCaP): > 30 µM
IC50 (PC-3): > 30 µM

C[C@@H](Cn1ccc(-c2ccc(C#N)c(Cl)c2)n1)Nc1nccc2ccccc12
IC50 (VCaP): 1.47 µM
IC50 (LNCaP): 2.1 µM
IC50 (CWR22R): 3.57 µM
IC50 (PC-3): > 30 µM

C[C@@H](Cn1ccc(-c2ccc(C#N)c(Cl)c2)n1)Nc1cnc2ccccc2c1
IC50 (VCaP): 1.94 µM
IC50 (LNCaP): 1.87 µM
IC50 (CWR22R): 6.04 µM

C[C@@H](Cn1ccc(-c2ccc(C#N)c(Cl)c2)n1)Nc1cccc2cnccc12
IC50 (VCaP): > 30 µM
IC50 (LNCaP): 0.87 µM
IC50 (CWR22R): 21.2 µM

Source: ChEMBL document CHEMBL4359895, “Discovery and biological evaluation of darolutamide derivatives as inhibitors and down-regulators of wild-type AR and the mutants” (Eur J Med Chem, 2019)
